Test [1] concerns the target T1, LYP (Homo sapiens, UniProt Q9Y2R2).
T1 sequence (Q9Y2R2 24-289 limits assumed): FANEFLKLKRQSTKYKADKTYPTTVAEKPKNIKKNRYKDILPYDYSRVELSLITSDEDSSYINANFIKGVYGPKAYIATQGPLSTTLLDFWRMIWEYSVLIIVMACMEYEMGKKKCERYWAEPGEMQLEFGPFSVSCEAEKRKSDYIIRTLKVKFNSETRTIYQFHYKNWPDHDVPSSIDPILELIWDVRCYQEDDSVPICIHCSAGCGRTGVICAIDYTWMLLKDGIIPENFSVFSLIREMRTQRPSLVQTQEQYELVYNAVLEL
Put plainly: Mode of inhibition assay. The format is biochemical. The procedure, abridged:
(§1)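 Catalytic domains (LYP and PTP-PEST 5 nM; LYP C129/231S 20 nM) in pH 6.5 Tris/NaCl/EDTA/DTT/Brij 35 buffer at room temperature. Activity measured across a series of DiFMUP concentrations with no test compound or several fixed test compound concentrations, triplicate at each substrate level. Reciprocal rate plotted against reciprocal substrate concentration for each inhibitor level (Lineweaver–Burk).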

Another test relates to CD45. The note with it: cited from earlier work.
Test [2] has as its target T2, LYP C129/231S (Homo sapiens, UniProt Q9Y2R2, C129S/C231S).
T2 sequence (Q9Y2R2 24-289 C129S/C231S limits assumed): T1 sequence (Q9Y2R2 24-289 limits assumed) with C106S, C208S
Put plainly: Enzyme inhibition assay. It is filed as biochemical. The procedure, abridged:
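LYP C129S/C231S catalytic domain at 20 nM final, preactivated with 0.1 mM DTT for 1 h. Test compound and 1.5 μM DiFMUP added in DMSO (5% final). Fluorescence (ex 360/em 455 nm) read every 60 s for 30 min, in triplicate, averaged, converted to DiFMU via standard curve.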

Test [3] has as its target T3, PTP-PEST (Homo sapiens, UniProt Q05209).
T3 sequence (Q05209 28-293 limits assumed): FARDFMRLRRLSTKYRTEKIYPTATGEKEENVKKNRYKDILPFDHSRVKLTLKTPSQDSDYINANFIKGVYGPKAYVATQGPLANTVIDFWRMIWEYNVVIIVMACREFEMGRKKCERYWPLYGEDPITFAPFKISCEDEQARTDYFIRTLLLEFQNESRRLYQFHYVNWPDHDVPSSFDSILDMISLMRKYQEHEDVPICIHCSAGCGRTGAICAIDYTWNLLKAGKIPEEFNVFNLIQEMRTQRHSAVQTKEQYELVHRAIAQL
The note with it: cited from earlier work.

The target of test [4] is T2, LYP C129/231S. Put plainly: Mode of inhibition assay. The format is biochemical. The procedure, abridged: as §1
The next test concerns HePTP. Particulars: cited from earlier work.
The target of test [5] is T3, PTP-PEST. Put plainly: Mode of inhibition assay. The format is biochemical. The procedure, abridged:
as §1

For a further test, the system named is Jurkat TAg cells. Put plainly: Inhibition studies with JTAg cells. The format is cell-based. Particulars: 50 μM, 1 h, western blot. The procedure, abridged:
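Jurkat TAg cells kept in log growth in supplemented RPMI 1640 (10% FBS). 20×10^6 cells treated for 1 h at room temperature with 50 μM test compound or DMSO (<2%), then split and stimulated 2 min with C305 hybridoma supernatant or left unstimulated. NP-40 lysates, Bradford-normalised, run on 10% SDS–PAGE. Blots probed for pLck Y394/Y505, pZAP-70 Y319 and pERK against total-protein controls, developed by ECL.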

A further test concerns the target T4, LYP C231S (Homo sapiens, UniProt Q9Y2R2, C231S).
T4 sequence (Q9Y2R2 24-289 C231S limits assumed): T1 sequence (Q9Y2R2 24-289 limits assumed) with C208S
The test is described as follows: Enzyme inhibition assay. Particulars: 5 nM enzyme, 1.5 μM DiFMUP. It is filed as biochemical. The procedure, abridged: (§2)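 Single-mutant catalytic domains (C129S or C231S) at 5 nM final, each activated 30 min with 0.1 mM DTT. Triplicate kinetic fluorescence (360/455 nm, every 60 s, 30 min), averaged, converted to DiFMU by standard curve.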

Another test has as its target T5, LYP C129S (Homo sapiens, UniProt Q9Y2R2, C129S).
T5 sequence (Q9Y2R2 24-289 C129S limits assumed): T1 sequence (Q9Y2R2 24-289 limits assumed) with C106S
Put plainly: Enzyme inhibition assay. It is filed as biochemical. Particulars: 5 nM enzyme, 1.5 μM DiFMUP. The procedure, abridged: as §2

The target of test [6] is T1, LYP. Particulars: wild-type LYP; cited from earlier work.
Where [7] appears, read: read-out: Calculated Ki, from Lineweaver-Burk data.
Setting [8] is: read-out: Estimated Ki from Dixon plot, Ki = -intersection point.

Results on 1 compound are retold here after article PMC2873867 (Journal of inorganic biochemistry, 2009).

Numbering of substitutions follows the chain as printed. Like-named read-outs stand apart in the source and are kept apart here.

With `N#CCC[PH](CCC#N)([Au][Cl])c1ccccc1` [Complex 1, bis(cyanoethyl)phenylphosphine–Au(I)–Cl], the Mode of inhibition result on LYP [1] (Lineweaver-Burk plot) is “competitive inhibition”; at LYP C129/231S [4] (Lineweaver-Burk plot), “mixed-type inhibition”; on PTP-PEST [5] (Lineweaver-Burk plot), “competitive inhibition”. Moreover, the Ki is 2.38 ± 1.1 µM on LYP [1] (setting [7]); around 1.2 µM at LYP [1] (setting [8]); 58.6 ± 5.3 µM at LYP C129/231S [4] (setting [7]); around 70 µM on LYP C129/231S [4] (setting [8]); 53.3 ± 16.3 µM on PTP-PEST [5] (setting [7]); around 80 µM at PTP-PEST [5] (setting [8]). Further, the concentration for half-maximal inhibition (IC50) in the test on CD45 is above 70 µM; at LYP C129/231S [2] (LYP C129/231S, 20 nM enzyme, 1.5 μM DiFMUP), 40 ± 4 µM; at PTP-PEST [3] it was above 80 µM; in the test with HePTP it was above 50 µM; against LYP C231S, 4 ± 0.8 µM; against LYP C129S, 4 ± 0.2 µM. For the same compound, the concentration for half-maximal inhibition (IC50) at LYP [6] is 3.5 ± 0.1 µM. The “IC50 of LYP C129/231S relative to wild-type LYP and single mutants” value on LYP C129/231S [2] (fold higher) is recorded as “roughly 10 fold”. The “Phosphorylation of Lck at Y505 (cellular CD45 inhibition)” value in the test with Jurkat TAg cells (JTAg cells) was “no change in phosphorylation levels at position Y505”. Further, the “Phosphorylation of ERK1/2” value with Jurkat TAg cells (TCR stimulated JTAg cells) was “increased phosphorylation levels”. The “Phosphorylation of Lck at Y394 (cellular LYP inhibition)” value in the test with Jurkat TAg cells (TCR stimulated JTAg cells) is “increase in phosphorylation at Y394”. Besides, the “Phosphorylation of ZAP-70” value in the test on Jurkat TAg cells (TCR stimulated JTAg cells) is listed as “increased phosphorylation levels”.
